Experimental data of several laboratories.
Compare with care: the assays were run in different laboratories.
Cell line: DU-145
Observed: cell growth or viability

| Compound | technique | time | GI50 [nM] |
| --- | --- | --- | --- |
| CCc1cc(CN2CCc3cc(OS(N)(=O)=O)c(OC)cc3C2)cc(CC)c1CC | WST-1 | 96 h | 1800 |
| COc1ccc(OC)c(CN2CCc3cc(OS(N)(=O)=O)c(OC)cc3C2)c1 | WST-1 | 96 h | 2610 |
| COc1ccc(C(=O)/C=C/c2ccc3ccccc3c2)cc1S(N)(=O)=O | SRB | 48 h | 3300 |
| Cc1cc(C)n(C(=S)[S][Au][PH](CCCCCC[PH]([Au][S]C(=S)n2nc(C)cc2C)(c2ccccc2)c2ccccc2)(c2ccccc2)c2ccccc2)n1 |  |  | 633 |
| COc1cc2c(cc1O)CCN(Cc1cc(OC)c(OC)c(OC)c1)C2 | WST-1 | 96 h | 650 |
| CCOc1cc(CN2CCc3cc(O)c(OC)cc3C2)cc(OCC)c1OCC | WST-1 | 96 h | > 100000 |
| COc1ccc(-c2ccc(-c3ccc(C(=N)N)nc3)s2)cc1 |  |  | 1770 |
| CCOc1c(OC)cc(CN2CCc3cc(O)c(OC)cc3C2)cc1OC | WST-1 | 96 h | 300 |
| COc1cc2c(cc1O)CCN(Cc1ccc(OC)c(OC)c1OC)C2 | WST-1 | 96 h | > 100000 |
| COc1cc2c(cc1O)CCN(Cc1cc(Br)c(OC)c(OC)c1)C2 | WST-1 | 96 h | 300 |
| COc1cc2c(cc1OS(N)(=O)=O)CCN(Cc1cccc(C(C)=O)c1)C2 | WST-1 | 96 h | 1850 |
| COc1ccc(C(=O)/C=C/c2cccnc2)cc1S(N)(=O)=O | SRB | 48 h | 11200 |
| COc1cccc(S(=O)(=O)N2CCc3cc(OS(N)(=O)=O)c(OC)cc3C2)c1 | WST-1 | 96 h | 56700 |
| COc1ccc(C(=O)/C=C/c2cc3c(cc2Br)OCO3)cc1S(N)(=O)=O | SRB | 48 h | 3700 |
| CCc1cc(CN2CCc3cc(O)c(OC)cc3C2)cc(CC)c1CC | WST-1 | 96 h | 63000 |
| COc1ccc(C(=O)/C=C/c2cccc(Cl)c2Cl)cc1S(N)(=O)=O | SRB | 48 h | 2900 |
| COc1ccc(-c2ccc(-c3ccc(C(=N)N)nc3)s2)cc1Cl |  |  | 1770 |
| COc1cccc(C(=O)N2CCc3cc(O)c(OC)cc3C2)c1 | WST-1 | 96 h | 31300 |
| COc1ccc(C(=O)/C=C/c2ccc(Cl)c(Cl)c2)cc1S(N)(=O)=O | SRB | 48 h | 3500 |
